# Measured values from ChEMBL document CHEMBL4665829, “Synthesis, Structure-Activity Relationship, and Antimalarial Efficacy of 6-Chloro-2-arylvinylquinolines” (J Med Chem, 2020).
# Activity calls are given as the source filed them. The calls are words filed in the database; no cut-off is given here.
# Assays:
# [1] = test system: Plasmodium falciparum; experiment: Antiplasmodial activity against late trophozoite synchronized chloroquine-resistant Plasmodium falciparum Dd2 reduction in microbial growth at 6.6 nM measured after 12 hrs by YOYO-1 staining-based flow cytometric analysis; assay type: functional, organism-based
# Outline: (§1)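 Dd2 cultures tightly synchronized by magnetic separation and sorbitol were dosed at 5 × EC50 at 6, 18, 30 or 42 h post-invasion. Controls: DHA 50 nM, atovaquone 6.6 nM, DMSO 0.1%. Sampled every 12 h for Giemsa thin smears and for flow cytometry: glutaraldehyde/paraformaldehyde fixation, Triton permeabilization, RNAse, 500 nM YOYO-1, 500,000 events/sample. Three independent biological replicates.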
# [2] = test system: Plasmodium falciparum; experiment: Parasiticidal activity against chloroquine-resistant Plasmodium falciparum Dd2 infected in RBC assessed as reduction in parasitemia at 6.6 nM incubated for 48 hrs followed by compound washout and then incubated for 96 hrs by Giemsa staining based microscopic analysis; assay type: functional, organism-based
# Outline: (§2)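 Controls: 0.15% DMSO, DHA 50 nM, atovaquone 6.6 nM. Drug removed by three RPMI washes, then parasitemia followed daily for 96 h by Giemsa thin smears. Three independent biological replicates.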
# [3] = test system: Plasmodium falciparum; experiment: Antiplasmodial activity against late trophozoite synchronized chloroquine-resistant Plasmodium falciparum Dd2 reduction in microbial growth at 6.6 nM measured after 12 hrs by Giemsa staining-based microscopic analysis; assay type: functional, organism-based; outline: as §1
# [4] = test system: Plasmodium berghei; experiment: Antiplasmodial activity against Plasmodium berghei ANKA expressing luciferase infected in Swiss Webster mouse at 100 mg/kg, po for 5 days using monophosphate salt form of compound by luminescence based assay; assay type: functional, organism-based; settings: time 5.0 day
# Outline: (§3)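 Female Swiss Webster mice got 10³ RBC infected with luciferase-expressing P. berghei ANKA. From 48 h post-infection, groups of five were gavaged once daily for 5 days in 2% methylcellulose/0.5% Tween 80, against a vehicle control. On day 7, mice received 150 mg/kg D-luciferin in PBS, and bioluminescence was imaged by IVIS as a measure of parasite load.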
# [5] = Toxicity in BALB/c mouse infected with Plasmodium berghei ANKA expressing luciferase assessed as reduction in mobility at 25 to 100 mg/kg, po for 4 days measured up to 30 days; assay type: organism-based; settings: in vivo, 96 h, dose 25-100 mg/kg, time 4 day
# Outline: (§4)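 Female BALB/c mice (10 weeks, ~20 g), five per group, were inoculated i.p. with 10⁶ P. berghei ANKA 676m1cl1-parasitized RBC. Oral gavage in 2% methylcellulose/0.5% Tween 80, once daily for 4 days starting 4 h post-infection, against a vehicle control. Tail-blood Giemsa smears from day 4. Signs and body weight were followed. Sacrifice at 40% parasitemia; cure meant a negative smear at day 30. Kaplan–Meier, log-rank.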
# [6] = test system: Plasmodium falciparum; experiment: Antiplasmodial activity against synchronized chloroquine-resistant Plasmodium falciparum Dd2 reduction in microbial growth 5 times of EC50 treated with compound at 6 to 30 hrs post infection measured after 12 hrs by YOYO-1 staining-based flow cytometric analysis; assay type: functional, organism-based; outline: as §1
# [7] = test system: Plasmodium falciparum; experiment: Antiplasmodial activity against synchronous gametocyte early stage of Plasmodium falciparum 3D7 harboring luc7 incubated for 72 hrs by ONE-Glo luciferase assay; assay type: functional, organism-based; settings: 3D7, 72 h
# Outline: (§5)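 Gametocytes of P. falciparum 3D7 luc7 induced by nutrient starvation, cultured in heparin medium to remove asexual stages, Percoll-purified as early (II–III) or late (IV–V) stage. 50,000 gametocytes/well exposed 72 h to a 19-point gradient, 0.038 nM–10 μM. ONE-Glo luciferase read after 5 min. EC50 by nonlinear curve fit; three experiments.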
# [8] = test system: Plasmodium falciparum; experiment: Antiplasmodial activity against chloroquine-resistant Plasmodium falciparum Dd2 infected in human erythrocytes assessed as reduction in microbial growth after 72 hrs by SYBR green I staining based fluorescence assay; assay type: functional, organism-based; settings: Dd2, Erythrocyte
# Outline: (§6)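 SYBR Green I assay: twofold serial dilutions on P. falciparum cultures at 1% parasitemia, 1% hematocrit, 37 °C, 5% CO₂, 72 h, max 0.1% DMSO. DMSO and CQ as growth and inhibition controls. Plates frozen at −80 °C, thawed, lysed in Tris/saponin/EDTA/Triton buffer with 0.01% SYBR Green I, 1 h dark at room temperature. Fluorescence read at 485 ex/530 em. EC50 by nonlinear dose–response fit.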
# [9] = test system: HepG2; experiment: Cytotoxicity against human HepG2 cells assessed as reduction in cell viability after 48 hrs by MTS assay; assay type: cell-based; settings: HepG2, 48 h
# Outline: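 HepG2 cells were seeded at 2250 per well and grown 24 h at 37 °C, 5% CO₂. Serial dilutions starting at 25 μM were added for a further 48 h. MTS was then added for 3 h at 37 °C and absorbance read at 490 nm. EC₅₀ came from nonlinear dose–response fits.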
# [10] = test system: Plasmodium falciparum; experiment: Antiplasmodial activity against synchronized chloroquine-resistant Plasmodium falciparum Dd2 reduction in microbial growth 5 times of EC50 treated with compound at 6 to 30 hrs post infection measured after 12 hrs by Giemsa staining-based microscopic analysis; assay type: functional, organism-based; outline: as §1
# [11] = Toxicity in BALB/c mouse infected with Plasmodium berghei ANKA expressing luciferase assessed as hypotrichosis at 25 to 100 mg/kg, po for 4 days measured up to 30 days; assay type: organism-based; settings: in vivo, 96 h, dose 25-100 mg/kg, time 4 day; outline: as §4
# [12] = Selectivity index, ratio of EC50 for cytotoxicity against human HepG2 cells to antiplasmodial activity against chloroquine-resistant Plasmodium falciparum Dd2; assay type: toxicity, cell-based; settings: read-out: Ratio EC50
# [13] = test system: Plasmodium falciparum; experiment: Parasiticidal activity against chloroquine-resistant Plasmodium falciparum Dd2 infected in RBC assessed as reduction in parasitemia at 5 times of EC50 incubated for 6 to 48 hrs followed by compound washout and then incubated for 96 hrs by Giemsa staining based microscopic analysis; assay type: functional, organism-based; settings: time hrs 6-48; outline: as §2
# [14] = Toxicity in BALB/c mouse infected with Plasmodium berghei ANKA expressing luciferase assessed as reduction in weight at 25 to 100 mg/kg, po for 4 days measured up to 30 days; assay type: organism-based; settings: in vivo, 96 h, dose 25-100 mg/kg, time 4 day; outline: as §4
# [15] = test system: Plasmodium berghei; experiment: Antiplasmodial activity against Plasmodium berghei ANKA expressing luciferase infected in BALB/c mouse at 25 mg/kg, po for 4 days using monophosphate salt form of compound by Giemsa staining based microscopic analysis; assay type: functional, organism-based; settings: time 4.0 day; outline: as §4
# [16] = test system: Plasmodium falciparum; experiment: Antiplasmodial activity against synchronized chloroquine-resistant Plasmodium falciparum Dd2 reduction in microbial growth 5 times of EC50 treated with compound at 42 hrs post infection measured after 12 hrs by YOYO-1 staining-based flow cytometric analysis; assay type: functional, organism-based; outline: as §1
# [17] = test system: Plasmodium falciparum; experiment: Antiplasmodial activity against synchronized chloroquine-resistant Plasmodium falciparum Dd2 reduction in microbial growth at 5 times of EC50 treated with compound at 42 hrs post infection measured after 12 hrs by Giemsa staining-based microscopic analysis; assay type: functional, organism-based; outline: as §1
# [18] = Resistant index, ratio of EC50 for antiplasmodial activity against chloroquine-resistant Plasmodium falciparum Dd2 to antiplasmodial activity against chloroquine-sensitive Plasmodium falciparum 3D7; assay type: functional
# [19] = test system: Plasmodium berghei; experiment: Antiplasmodial activity against Plasmodium berghei ANKA expressing luciferase infected in BALB/c mouse assessed as mean survival days at 100 mg/kg, po for 4 days using monophosphate salt form of compound (reference value: 8 day); assay type: functional; settings: time 4 day
# [20] = test system: Plasmodium falciparum; experiment: Induction of morphological changes in chloroquine-resistant Plasmodium falciparum Dd2 assessed as appearance of membrane-bound structure at 5 times of EC50 measured after 1.5 to 12 hrs by TEM analysis; assay type: functional, organism-based; settings: time hrs 1.5-12
# Outline: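 Fixed in 2% paraformaldehyde/2.5% glutaraldehyde in cacodylate pH 7.4, post-fixed in 1% OsO₄, en bloc 1% uranyl acetate, ethanol-dehydrated, Eponate-embedded. 95 nm sections stained with uranyl acetate/lead citrate for TEM.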
# [21] = test system: Plasmodium falciparum; experiment: Antiplasmodial activity against synchronous gametocyte late stage of Plasmodium falciparum 3D7 harboring luc7 incubated for 72 hrs by ONE-Glo luciferase assay; assay type: functional, organism-based; settings: 3D7, 72 h; outline: as §5
# [22] = Stability of compound in mouse liver microsomes assessed as parent compound remaining at 1 uM after 60 mins in presence of NADPH by LC-MS analysis; assay type: ADME, Microsome; settings: 1 h
# Outline: (§7)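 Mouse liver microsomes (0.5 mg/mL final protein) in 0.1 M phosphate, pH 7.4, with compound at 1 μM, 37 °C with shaking. Aliquots were quenched in cold acetonitrile and centrifuged; LC–MS gave parent peak area at 60 min relative to 0 min.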
# [23] = Intrinsic clearance in mouse liver microsomes assessed as parent compound at 1 uM after 60 mins in presence of NADPH by LC-MS analysis; assay type: ADME, Microsome; outline: as §7
# [24] = test system: Hemozoin; experiment: Inhibition of beta-hematin formation at 12.5 to 200 uM after 16 hrs by inverted microscopic analysis; settings: dose microM 12.5-200, time 16.0 hrs
# Outline: (§8)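 Hemin (2 mM stock in 0.1 M NaOH; 100 μM final), propionate buffer pH 5.2 and sonicated phosphatidylcholine were incubated with a compound concentration series for 16 h at 37 °C with gentle shaking. Crystals were imaged by inverted microscope before quenching with 7.5% SDS in bicarbonate, pH 9.1. Free hemin was measured at 405 nm against a 0–16 μM calibration. Three independent experiments.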
# [25] = Toxicity in BALB/c mouse infected with Plasmodium berghei ANKA expressing luciferase assessed as hunched posture at 25 to 100 mg/kg, po for 4 days measured up to 30 days; assay type: organism-based; settings: in vivo, 96 h, dose 25-100 mg/kg, time 4 day; outline: as §4
# [26] = test system: Plasmodium berghei; experiment: Antiplasmodial activity against Plasmodium berghei ANKA expressing luciferase infected in Swiss Webster mouse at 25 mg/kg, po for 5 days using monophosphate salt form of compound by luminescence based assay; assay type: functional, organism-based; settings: time 5.0 day; outline: as §3
# [27] = test system: Plasmodium falciparum; experiment: Antiplasmodial activity against chloroquine-sensitive Plasmodium falciparum 3D7 infected in human erythrocytes assessed as reduction in microbial growth after 72 hrs by SYBR green I staining based fluorescence assay; assay type: functional, organism-based; settings: 3D7, Erythrocyte; outline: as §6
# [28] = Half life in mouse liver microsomes at 1 uM after 60 mins in presence of NADPH by LC-MS analysis; assay type: ADME, Microsome; settings: 1 h; outline: as §7
# [29] = test system: Plasmodium falciparum; experiment: Potency index, ratio of EC50 for UCF501 to test compound EC50 for antiplasmodial activity against chloroquine-resistant Plasmodium falciparum Dd2 infected in human erythrocytes assessed as reduction in microbial growth after 72 hrs by SYBR green I staining based fluorescence assay; assay type: functional, Erythrocyte; outline: as §6
# [30] = test system: Plasmodium falciparum; experiment: Antiplasmodial activity against late trophozoite synchronized chloroquine-resistant Plasmodium falciparum Dd2 reduction in microbial growth at 5 times of EC50 after 12 hrs by YOYO-1 staining-based flow cytometric analysis; assay type: functional, organism-based; outline: as §1
# [31] = test system: Hemozoin; experiment: Inhibition of beta-hematin formation after 16 hrs by inverted microscopic analysis; settings: dose microM 12.5-200, time 16.0 hrs; outline: as §8
# [32] = test system: Plasmodium falciparum; experiment: Antiplasmodial activity against late trophozoite synchronized chloroquine-resistant Plasmodium falciparum Dd2 reduction in microbial growth at 5 times of EC50 after 12 hrs by Giemsa staining-based microscopic analysis; assay type: functional, organism-based; outline: as §1
SMILES,Activity [4],EC50 [7] [nM],EC50 [8] [nM],EC50 [9] [µM],selectivity ratio [12],Activity [13],Ratio EC50 [18],EC50 [21] [nM],Stabilty [22] [%],CLH [23] [µL/min/mg],Activity [26],EC50 [27] [nM],other results
O=C1C(O)=C([C@H]2CC[C@H](c3ccc(Cl)cc3)CC2)C(=O)c2ccccc21,–,–,–,–,–,–,–,–,–,–,–,–,Activity [1]: inactive; Activity [2]: Active; Activity [3]: inactive
CN(C)CCNc1cc(/C=C/c2ccc(C(F)(F)F)cc2)nc2ccc(Cl)cc12,Active,472,10.9,11.2,1030,Active,0.6,394,67.1,13.3,Active,16.8,Activity [5]: Non-Toxic; Activity [6]: Active; Activity [10]: Active; Activity [11]: Non-Toxic; Activity [14]: Non-Toxic; Activity [15]: Active; Activity [16]: inactive; Activity [17]: inactive; MSD [19]: 30 days; Activity [20]: Active; inhibition [24]: inactive; Activity [25]: Non-Toxic
CN(C)CCNc1cc(/C=C/c2ccc(F)cc2)nc2ccc(Cl)cc12,Active,591,4.8,5.33,1110,Active,0.6,2050,47.1,25.1,Active,8.7,t1/2 [28]: 55.2 min; Ratio EC50 [29]: 14; Activity [30]: Active; inhibition [31]: Dose-dependent effect; Activity [32]: Active
